In experiment [1] the test system is Rattus norvegicus. The experiment in a line: compound was tested in vivo for antiinflammatory activity against rats by RPAR(reverse passive Arthus reaction) synovitis method. In kind it is functional. The method in brief:
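Lewis rats dosed orally 1 h before iv BSA (2.28 mg) and intraarticular rabbit anti-BSA (0.54 mg) into one knee, saline into the other; dosed orally again at 3 h. Total dose counted. At about 17 h, subpatellar tissue with synovium weighed; Δ weight between the two knees taken as the response. Compared with lesion controls by ANOVA.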

Experiment [2] deals with T1, Polyunsaturated fatty acid 5-lipoxygenase (Rattus norvegicus) (UniProt P12527).
T1 sequence (whole entry): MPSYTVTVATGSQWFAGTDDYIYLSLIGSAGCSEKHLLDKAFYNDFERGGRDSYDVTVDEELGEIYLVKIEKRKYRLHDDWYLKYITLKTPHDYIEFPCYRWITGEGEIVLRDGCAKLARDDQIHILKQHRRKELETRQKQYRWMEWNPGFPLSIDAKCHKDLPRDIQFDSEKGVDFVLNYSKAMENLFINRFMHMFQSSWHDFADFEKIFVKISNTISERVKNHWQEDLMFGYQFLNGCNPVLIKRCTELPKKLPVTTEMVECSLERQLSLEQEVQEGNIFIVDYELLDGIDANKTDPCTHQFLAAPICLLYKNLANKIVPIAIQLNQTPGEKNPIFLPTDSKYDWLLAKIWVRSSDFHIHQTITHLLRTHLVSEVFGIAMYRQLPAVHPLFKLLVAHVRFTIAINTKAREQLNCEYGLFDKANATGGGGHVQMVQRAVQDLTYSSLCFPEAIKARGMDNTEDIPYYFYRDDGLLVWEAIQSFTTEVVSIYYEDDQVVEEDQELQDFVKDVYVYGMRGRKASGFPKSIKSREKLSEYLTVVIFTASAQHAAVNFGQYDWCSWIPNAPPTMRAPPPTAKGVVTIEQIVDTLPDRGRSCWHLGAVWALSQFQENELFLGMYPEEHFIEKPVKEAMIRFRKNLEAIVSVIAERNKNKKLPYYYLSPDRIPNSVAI
The experiment in a line: In vitro inhibitory activity against Lipoxygenase in rat neutrophils at a dose of 50 uM. The method in brief: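 Neutrophils come from the 4 h pleural exudate of male Wistar-Lewis rats given iv BSA plus intrapleural rabbit anti-BSA IgG. Cells are washed, red cells lysed with NH4Cl, and resuspended at about 5×10^6 cells/0.1 mL in Tris pH 7.4 with NaCl and 1 mM CaCl2. Cells are preincubated with compound 4 min at room temperature.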

Experiment [3] concerns the target Cyclooxygenase (Rattus norvegicus) (UniProt P35355+Q63921). The experiment in a line: In vitro inhibitory activity against Prostaglandin G/H synthase in rat neutrophils at a dose of 50 uM.
Experiment [4] is filed under the species Rattus norvegicus. In words: Antiinflammatory activity by immune response to collagen II antigen in rats antibody titer was determined by passive hemagglutinination. In kind it is functional. The method in brief:
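In rats with bovine type II collagen/incomplete Freund's adjuvant arthritis, the antibody response to collagen II was titred by passive hemagglutination. The delayed-type hypersensitivity component, ear thickness 24 h after intrapinna antigen, was read at day 21.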

The species named for experiment [5] is Rattus norvegicus. In words: Delayed Type hypersensitivity (DTH) is measured by increase in ear thickness 24 hours after antigen injection into pinna. In kind it is functional.
Experiment [6] concerns Rattus norvegicus. In words: Antiinflammatory activity against collagen II arthritis in rats, activity % inhibition in noninjected paw edema. In kind it is functional. Details: concentration or dose not given beside the values. The method, boiled down: (§1)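 Rats immunised with bovine articular-cartilage type II collagen (dissolved in 0.01 M AcOH for 24 h at 4 °C, dialysed against saline) mixed in equal volume with incomplete Freund's adjuvant. Paws were examined weekly for 7 weeks. An animal counted as arthritic at Δ paw volume ≥8.0 (injected paw) or ≥4.0 (noninjected paw). Bone lesions were scored on lateral-projection foot radiographs. 16 rats/group.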

Experiment [7] concerns Rattus norvegicus. In words: Antiinflammatory activity against collagen II arthritis in rats, activity% inhibition in injected paw edema. Details: concentration or dose not given beside the values. In kind it is functional. The method in brief: as §1
Experiment [8] has as its system Rattus norvegicus. The experiment in a line: Tested in vivo for antiinflammatory activity against chronic adjuvant arthritic rat by prophylactic inhibition 2 degree paw after peroral administration of 9 mg/kg of dose. Conditions: route oral. In kind it is functional. The method in brief:
(§2)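 Prophylactic regimen, rats. Adjuvant is heat-killed Mycobacterium tuberculosis ground to a fine powder in paraffin oil (6 mg/mL); 0.1 mL is injected into the left hind paw. Oral drug is given 1 h before adjuvant challenge, then for 21 consecutive days; controls receive methyl cellulose. Left (1°) and right (2°) hind paw volumes are measured by plethysmograph.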

The subject of experiment [9] is Rattus norvegicus. The experiment in a line: Compound was tested in vivo for antiinflammatory activity against chronic adjuvant arthritic rat by therapeutic inhibition 1 degree paw after peroral administration of 9 mg/kg of dose. In kind it is functional. Conditions: route oral.
The test system of experiment [10] is Rattus norvegicus. In words: Tested in vivo for antiinflammatory activity against chronic adjuvant arthritic rat by prophylactic inhibition 1 degree paw after peroral administration of 9 mg/kg of dose. The settings on record: route oral. In kind it is functional. The method in brief:
as §2

Experiment [11] deals with Rattus norvegicus. In words: Compound was tested in vivo for antiinflammatory activity against chronic adjuvant arthritic rat by prophylactic inhibition 2 degree paw after peroral administration of 18 mg/kg of dose. In kind it is functional. Conditions: route oral. The method, boiled down:
(§3)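 Prophylactic adjuvant arthritis: heat-killed Mycobacterium tuberculosis powder in paraffin oil (6 mg/mL), 0.1 mL injected into the left hind paw. Drug given orally 1 h before adjuvant, then for 21 consecutive days; controls received methyl cellulose. Left (1°) and right (2°) hind paw volumes were measured by plethysmograph.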

Experiment [12] relates to Rattus norvegicus. The experiment in a line: Compound was tested in vivo for antiinflammatory activity against chronic adjuvant arthritic rat by prophylactic inhibition 2 degree paw after peroral administration of 36 mg/kg of dose. The settings on record: po. In kind it is functional.
The test system of experiment [13] is Rattus norvegicus. The experiment in a line: Compound was tested in vivo for antiinflammatory activity against chronic adjuvant arthritic rat by prophylactic inhibition 1 degree paw after peroral administration of 18 mg/kg of dose. In kind it is functional. The method, boiled down: as §3
Experiment [14] relates to Rattus norvegicus. In words: Compound was tested in vivo for antiinflammatory activity against chronic adjuvant arthritic rat by prophylactic inhibition 1 degree paw after peroral administration of 36 mg/kg of dose. In kind it is functional. Conditions: po.
The subject of experiment [15] is Rattus norvegicus. The experiment in a line: In vivo antiinflammatory activity against rats by RPAR(reverse passive Arthus reaction) synovitis method. Details: concentration or dose not given beside the values. In kind it is functional. The method, boiled down: (§4)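 Lewis rats, oral drug or placebo 1 h before iv BSA (2.28 mg in saline), then intraarticular rabbit anti-BSA (0.54 mg) into one knee and saline into the other, under light anesthesia. Second oral dose at 3 h; the total of both doses is the calculated dose. About 17 h after induction, subpatellar tissue with synovium is excised and weighed. Response is antibody-minus-saline knee weight, tested by analysis of variance.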

Experiment [16] has as its system Rattus norvegicus. In words: Compound was tested in vivo for antiinflammatory activity against chronic adjuvant arthritic rat by therapeutic inhibition 2 degree paw after peroral administration of 9 mg/kg of dose. In kind it is functional. Conditions: route oral.
In experiment [17] the test system is Rattus norvegicus. In words: Compound was tested in vivo against chronic adjuvant arthritic rat by prophylactic inhibition 2 degree paw. Relative potency with respect to (8-Benzyl-5-hydroxy-1,3-dimethyl-6-propyl-1H,8H-1,3,4b,8,9-pentaaza-fluorene-2,4,7-trione). In kind it is functional.
Experiment [18] relates to Rattus norvegicus. The experiment in a line: Compound was tested in vivo for antiinflammatory activity against chronic adjuvant arthritic rat by therapeutic inhibition 2 degree paw. Relative potency with respect to (8-Benzyl-5-hydroxy-1,3-dimethyl-6-propyl-1H,8H-1,3,4b,8,9-pentaaza-fluorene-2. In kind it is functional.
The species named for experiment [19] is Rattus norvegicus. In words: Antiinflammatory activity on the development of collagen II arthritis in rats, measured based on animals positive for arthritis by the presence of bone lesions. In kind it is functional. The method in brief:
as §1

The subject of experiment [20] is Rattus norvegicus. In words: Antiinflammatory activity on the development of collagen II arthritis in rats, measured based on animals positive for arthritis by the presence of paw edema. In kind it is functional. The method, boiled down: as §1
The test system of experiment [21] is Rattus norvegicus. In words: Compound was tested in vivo for antiinflammatory activity against chronic adjuvant arthritic rat by therapeutic inhibition 2 degree paw after peroral administration of 36 mg/kg of dose. The settings on record: route oral.
For experiment [22], the system named is Rattus norvegicus. The experiment in a line: Compound was tested in vivo for antiinflammatory activity against chronic adjuvant arthritic rat by therapeutic inhibition 1 degree paw after peroral administration of 36 mg/kg of dose. Conditions: route oral.
Experiment [23] deals with Rattus norvegicus. The experiment in a line: Compound was tested in vivo for antiinflammatory activity against rats by RPAR(reverse passive Arthus reaction) synovitis method. In kind it is functional. The method, boiled down:
as §4

Experiment [24] has as its system Rattus norvegicus. In words: Compound was tested in vivo for antiinflammatory activity against chronic adjuvant arthritic rat by therapeutic inhibition 2 degree paw after peroral administration of 5 mg/kg of dose. Conditions: po, read-out: Inhibition.
Experiment [25] deals with Rattus norvegicus. The experiment in a line: Compound was tested in vivo for antiinflammatory activity against chronic adjuvant arthritic rat by therapeutic inhibition 1 degree paw after peroral administration of 5 mg/kg of dose. The settings on record: po, read-out: Inhibition.
Experiment [26] concerns Rattus norvegicus. The experiment in a line: Compound was tested in vivo for antiinflammatory activity against chronic adjuvant arthritic rat by prophylactic inhibition 2 degree paw after peroral administration of 2 mg/kg of dose. The settings on record: po, read-out: Inhibition.
The subject of experiment [27] is Rattus norvegicus. In words: Compound was tested in vivo for antiinflammatory activity against chronic adjuvant arthritic rat by prophylactic inhibition 1 degree paw after peroral administration of 2 mg/kg of dose. Conditions: po, read-out: Inhibition.

“And” between values parts separate entries of the source, which are not always exact repeats. Equal entries are not always repeated.

Compound `Cn1c(=O)c2c(nc3n(Cc4ccccc4)c(=O)/c(=C/O)c(=O)n23)n(C)c1=O` displayed an Inhibition with Rattus norvegicus [1] of 14%.

In the case of `CCCc1c(O)n(Cc2ccccc2)c2nc3c(c(=O)n(C)c(=O)n3C)n2c1=O`, the inhibition in experiment [2] was 0% and 5%; in experiment [3], 43%. The compound further gave an Antibody titer in the experiment filed under Rattus norvegicus [4] of 9.2. Besides, the DTH in the experiment filed under Rattus norvegicus [5] stood at 0.0464 mm. The Inhibition came out at 37.5% in the experiment on Rattus norvegicus [6]; 9.6% with Rattus norvegicus [7]; 41% with Rattus norvegicus [13] (route oral, 18 mg/kg); 33% in the experiment on Rattus norvegicus [15]; 77% in the experiment with Rattus norvegicus [21]; 64% in the experiment with Rattus norvegicus [22]. The inhibition in vivo at 9 mg/kg in the experiment with Rattus norvegicus [8] came to 38%; in the experiment with Rattus norvegicus [9] it was 17%; in the experiment on Rattus norvegicus [10] it was 16%; in the experiment on Rattus norvegicus [16] it was 15%. Also, the inhibition in vivo at 18 mg/kg came out at 52% in the experiment on Rattus norvegicus [11] and 41% in the experiment with Rattus norvegicus [13] (Rattus norvegicus, po). Further, the inhibition in vivo at 36 mg/kg in the experiment with Rattus norvegicus [12] amounted to 78%; in the experiment with Rattus norvegicus [14] it was 59%. Besides, the Relative potency in the experiment on Rattus norvegicus [17] and in the experiment with Rattus norvegicus [18] was 1 throughout. In addition, the Positive in the experiment listed under Rattus norvegicus [19] and in the experiment on Rattus norvegicus [20] was 26.7% throughout.

In the experiment listed under Rattus norvegicus [4], `CN1C(C(=O)Nc2ccccn2)=C(O)c2ccccc2S1(=O)=O` [PIROXICAM] had an Antibody titer of 12.2. In the experiment listed under Rattus norvegicus [5], this compound showed a DTH of 0.0526 mm. For the same compound, in the experiment with Rattus norvegicus [23], the 50% effect level (ED50) was put at a dose of 3.5 mg/kg. Also, the Inhibition in the experiment with Rattus norvegicus [6] and in the experiment on Rattus norvegicus [7] was 0% each time. Moreover, the inhibition in vivo at 5 mg/kg with Rattus norvegicus [24] came out at 80%; with Rattus norvegicus [25], 68%. Further, the inhibition in vivo at 2 mg/kg stood at 84% with Rattus norvegicus [26] and 66% in the experiment with Rattus norvegicus [27]. The Positive in the experiment listed under Rattus norvegicus [19] is 60%; in the experiment on Rattus norvegicus [20], 73.3%.

The values above are taken from ChEMBL document CHEMBL1123282, “Antiinflammatory activity of substituted 6-hydroxypyrimido[2,1-f]purine-2,4,8(1H,3H,9H)-triones. Atypical nonsteroidal antiinflammatory agents” (J Med Chem, 1986).
